According to ChEMBL document CHEMBL4602702, “Red-Emitting Dibenzodiazepinone Derivatives as Fluorescent Dualsteric Probes for the Muscarinic Acetylcholine M2 Receptor” (J Med Chem, 2020):

Experiments:
[1] = target: T1, Muscarinic acetylcholine receptor M1 (Homo sapiens, UniProt P11229); assay: Displacement of [3H]-NMS from human muscarinic M1 receptor stably expressed in CHO-K9 cells by radioligand competitive binding assay; format: cell-based
T1 sequence (P11229 whole entry): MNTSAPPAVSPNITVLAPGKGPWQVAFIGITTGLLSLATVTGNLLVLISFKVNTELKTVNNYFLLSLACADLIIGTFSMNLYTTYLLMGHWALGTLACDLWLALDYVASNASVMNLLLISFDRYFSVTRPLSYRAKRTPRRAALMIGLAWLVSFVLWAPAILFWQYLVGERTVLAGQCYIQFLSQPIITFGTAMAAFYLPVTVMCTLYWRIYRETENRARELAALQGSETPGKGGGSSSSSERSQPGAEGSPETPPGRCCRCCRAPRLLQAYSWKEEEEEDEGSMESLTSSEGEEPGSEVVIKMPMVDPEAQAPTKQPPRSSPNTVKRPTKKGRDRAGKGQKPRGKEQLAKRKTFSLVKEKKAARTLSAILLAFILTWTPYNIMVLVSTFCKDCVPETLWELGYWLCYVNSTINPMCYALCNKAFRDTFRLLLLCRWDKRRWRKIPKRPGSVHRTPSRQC
Summary of the method: (§1)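 Equilibrium competition binding at live CHO-hMxR cells with [3H]NMS at M1 0.2, M2 0.2, M3 0.2, M4 0.1, M5 0.3 nM. […] Four-parameter logistic fit converted to pKi; at least three experiments in triplicate (some two).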

[2] = target: T2, Muscarinic acetylcholine receptor M5 (Homo sapiens, UniProt P08912); assay: Displacement of [3H]-NMS from human muscarinic M5 receptor stably expressed in CHO-K9 cells by radioligand competitive binding assay; format: cell-based; summary of the method: as §1
T2 sequence (P08912 whole entry): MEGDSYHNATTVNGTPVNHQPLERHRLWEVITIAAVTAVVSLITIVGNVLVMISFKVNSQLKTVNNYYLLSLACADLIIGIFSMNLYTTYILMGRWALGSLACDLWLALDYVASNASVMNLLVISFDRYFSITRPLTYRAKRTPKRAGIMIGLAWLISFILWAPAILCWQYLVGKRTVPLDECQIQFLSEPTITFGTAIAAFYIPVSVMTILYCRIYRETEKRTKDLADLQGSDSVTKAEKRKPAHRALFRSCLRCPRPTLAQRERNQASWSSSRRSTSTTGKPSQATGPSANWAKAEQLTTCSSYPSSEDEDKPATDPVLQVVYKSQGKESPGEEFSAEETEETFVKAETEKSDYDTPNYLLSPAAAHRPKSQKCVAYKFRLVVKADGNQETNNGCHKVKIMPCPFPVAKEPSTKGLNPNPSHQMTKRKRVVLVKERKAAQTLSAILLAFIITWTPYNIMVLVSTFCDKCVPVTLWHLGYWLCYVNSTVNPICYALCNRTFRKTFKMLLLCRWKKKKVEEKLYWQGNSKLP

[3] = target: T1, Muscarinic acetylcholine receptor M1; assay: Binding affinity to human muscarinic M1 receptor expressed in CHO-K9 cells incubated in dark measured after 60 mins by Hoechst H33342 dye based confocal plate reader assay; format: cell-based
Summary of the method: (§2)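 Live CHO-hMxR cells (M1 or M2) incubated with fluorescent ligand at 22 °C in the dark for 1 h, washed, then imaged at once by high-content confocal plate reader.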

[4] = target: T3, Muscarinic acetylcholine receptor M2 (Homo sapiens, UniProt P08172); assay: Binding affinity to human muscarinic M2 receptor expressed in CHO-K9 cells incubated in dark measured after 60 mins by Hoechst H33342 dye based confocal plate reader assay; format: cell-based; summary of the method: as §2
T3 sequence (P08172 whole entry): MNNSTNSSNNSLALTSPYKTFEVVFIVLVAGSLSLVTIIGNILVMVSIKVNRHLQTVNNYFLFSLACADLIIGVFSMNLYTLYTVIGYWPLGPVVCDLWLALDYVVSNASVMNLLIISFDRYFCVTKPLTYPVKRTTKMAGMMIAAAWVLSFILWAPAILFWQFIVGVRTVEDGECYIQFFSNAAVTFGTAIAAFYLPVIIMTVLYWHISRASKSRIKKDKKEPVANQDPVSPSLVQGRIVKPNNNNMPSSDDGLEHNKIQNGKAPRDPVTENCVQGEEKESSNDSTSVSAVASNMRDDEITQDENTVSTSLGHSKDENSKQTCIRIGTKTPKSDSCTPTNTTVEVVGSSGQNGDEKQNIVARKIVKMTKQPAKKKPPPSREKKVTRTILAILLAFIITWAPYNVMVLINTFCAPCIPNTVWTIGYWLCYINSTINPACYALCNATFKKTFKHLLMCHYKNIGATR

[5] = target: T3, Muscarinic acetylcholine receptor M2; assay: Binding affinity to human muscarinic M2 receptor expressed in […] cells at 22 +/- 1 degree C preincubated for 110 mins followed by atropine addition by flow cytometric saturation binding study; format: cell-based
[6] = target: T1, Muscarinic acetylcholine receptor M1; assay: Binding affinity to human muscarinic M1 receptor expressed in CHO-K9 cells incubated in dark at 22 degree C for 2 hrs by FACSCalibur flow cytometric saturation binding study; format: cell-based
[7] = target: T4, Muscarinic acetylcholine receptor M4 (Homo sapiens, UniProt P08173); assay: Binding affinity to human muscarinic M4 receptor expressed in […] cells incubated in dark at 22 degree C for 2 hrs by FACSCalibur flow cytometric saturation binding study; format: cell-based
T4 sequence (P08173 whole entry): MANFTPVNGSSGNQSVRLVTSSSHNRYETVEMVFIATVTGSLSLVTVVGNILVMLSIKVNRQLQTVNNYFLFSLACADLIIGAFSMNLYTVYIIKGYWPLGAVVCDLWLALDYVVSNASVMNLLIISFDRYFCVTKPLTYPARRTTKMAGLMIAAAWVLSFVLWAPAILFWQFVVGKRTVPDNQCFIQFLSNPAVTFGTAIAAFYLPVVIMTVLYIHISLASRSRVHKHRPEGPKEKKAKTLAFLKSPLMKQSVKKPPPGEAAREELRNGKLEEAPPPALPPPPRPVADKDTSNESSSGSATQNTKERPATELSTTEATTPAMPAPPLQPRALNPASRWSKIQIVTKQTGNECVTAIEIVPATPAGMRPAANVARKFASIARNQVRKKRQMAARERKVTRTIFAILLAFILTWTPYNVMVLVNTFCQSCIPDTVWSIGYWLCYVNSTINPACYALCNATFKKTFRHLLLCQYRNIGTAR

[8] = target: T5, Muscarinic acetylcholine receptor M2 (Homo sapiens) (UniProt P08172); assay: Binding affinity to human muscarinic M2 receptor expressed in CHO-K9 cells assessed as dissociation rate constant at 22 +/- 1 degree C preincubated for 180 mins followed by atropine addition by flow cytometric saturation binding study; format: cell-based
T5 sequence (whole entry): T3 sequence (P08172 whole entry)
Summary of the method: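 Dissociation followed by flow cytometry at 22 °C over 9 h. koff from three-parameter incomplete monophasic decline fit; three or four experiments in duplicate.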

[9] = target: T3, Muscarinic acetylcholine receptor M2; assay: Binding affinity to human muscarinic M2 receptor expressed in […] cells at 22 +/- 1 degree C preincubated for 180 mins followed by atropine addition by flow cytometric kinetic binding study
[10] = target: T3, Muscarinic acetylcholine receptor M2; assay: Binding affinity to human muscarinic M2 receptor expressed in […] cells at 22 +/- 1 degree C preincubated for 120 mins followed by atropine addition by flow cytometric saturation binding study; format: cell-based

Row | Ki [1] | Ki [2] | Kd [3] | Kd ([4]; read-out: Kd) | Kd ([4]; read-out: pKd (converted)) | Kd [5] | Kd [6] | Kd [7] | K [8] | Kd [9] | Kd [10] | SMILES
1 | 2.29 nM | 407 nM | 10 nM | 2.9 nM | 5.62 nM | 1.4 nM | – | – | – | – | – | CC1(C)C(/C=C/C=C/C=C2/N(CCCCCC(=O)NCc3cc(C(=O)NCCNC(=O)CCc4cn(CCCCC5CCN(CC(=O)N6c7ccccc7NC(=O)c7ccccc76)CC5)cn4)cc(C(=O)NCCNC(=O)CCc4cn(CCCCC5CCN(CC(=O)N6c7ccccc7NC(=O)c7ccccc76)CC5)cn4)c3)c3ccc(S(=O)(=O)O)cc3C2(C)C)=[N+](CCCCS(=O)(=O)[O-])c2ccccc21.O=C(O)C(F)(F)F.O=C(O)C(F)(F)F.O=C(O)C(F)(F)F
2 | 2.88 nM | 135 nM | – | 5.3 nM | 4.68 nM | – | 6.46 nM | 9.55 nM | 0.0045 min⁻¹ | 0.48 nM | – | CC1(C)C(/C=C/C=C/C=C2/N(CCCCCC(=O)NCCN3CCN(CCCCC4CCN(CC(=O)N5c6ccccc6NC(=O)c6ccccc65)CC4)CC3)c3ccc(S(=O)(=O)O)cc3C2(C)C)=[N+](CCCCS(=O)(=O)[O-])c2ccccc21.O=C(O)C(F)(F)F.O=C(O)C(F)(F)F
3 | 5.25 nM | 166 nM | 26.3 nM | 12.6 nM | 11.5 nM | – | – | – | – | – | 1.9 nM | CC1(C)C(/C=C/C=C/C=C2/N(CCCCCC(=O)NCCNC(=O)CCc3cn(CCCCC4CCN(CC(=O)N5c6ccccc6NC(=O)c6ccccc65)CC4)cn3)c3ccc(S(=O)(=O)O)cc3C2(C)C)=[N+](CCCCS(=O)(=O)[O-])c2ccccc21.O=C(O)C(F)(F)F
